From PubChem
DNA FID counter – fluorescent intercalator displacement, NS3 helicase counter-screen; DNA fluorescent intercalator displacement, fluorescence; inhibition, % at 7.9 µM; 290,000 compounds, 0.17% hits; in the data active = inhibition above about 37%;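 also: 0% = vehicle and 100% = reference compound; higher means more ethidium bromide displaced from hairpin DNA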
IMP-1 inhibitor – inhibitors of Pseudomonas aeruginosa IMP-1 metallo-beta-lactamase; purified IMP-1, nitrocefin hydrolysis, epi-absorbance fluorescence; AID 1556; inhibition, % at 5.6 µM; 290,000 compounds, 0.45% hits;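 active = inhibition above the mean plus 3 SD of all compounds in the same screening run, cut at about 4.5% in these data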;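 also: 0% = IMP-1 with DMSO and 100% = DMSO wells lacking enzyme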
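System – purified recombinant IMP-1 beta-lactamase · Input – IMP-1 dispensed at 0.2 nM · Timing – 15 min preincubation plus 25 min reaction at 25 °C · Signal – Epi-absorbance fluorescence, 480 nm excitation, 530 nm emission · Measure – percent IMP-1 inhibition derived from blank-referenced optical density · Controls – Enzyme-plus-DMSO low control, enzyme-free DMSO high control · Replication – singlicate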
VIM-2 inhibitor – blocks Pseudomonas aeruginosa VIM-2 metallo-beta-lactamase; inhibition, % at 5.6 µM; purified VIM-2, nitrocefin hydrolysis, epi-absorbance fluorescence; AID 1527; 290,000 compounds, 0.89% hits;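 active = inhibition above the mean of all tested compounds plus 3 SD, cutoff set per screening run, cut at about 7.5% in these data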;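 also: red hydrolysis product quenches plate fluorescence so inhibitors raise well fluorescence; 0% = enzyme with DMSO and 100% = DMSO without enzyme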
core dimer inh – HCV core protein dimerization inhibition | TR-FRET GST/Flag-core106 dimerization, 1536-well | inhibition, % at 5 µM | 300,000 compounds, 0.33% hits;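 active = inhibition above the mean of all tested compounds plus 3 SD, set per screening campaign, cut at about 45% in these data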
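assay system = GST-tagged and Flag-tagged HCV core protein residues 1-106 | controls = unlabelled core106 and no-GST-core106 wells | incubation = compound-protein-antibody incubation 4 h at 22.5 °C | probe or stimulus = Eu donor and XL665 acceptor anti-tag antibodies | read-out = % inhibition based on acceptor/donor emission ratio | signal = TR-FRET 671 and 617 nm emission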
* = called active by the depositor. An excerpt weighted towards active compounds, which were near 1.6% of everything screened.

SMILES	DNA FID counter	IMP-1 inhibitor	VIM-2 inhibitor	core dimer inh
Cc1c(OC(=O)CNC(=O)OC(C)(C)C)ccc2c3c(c(=O)oc12)CCC3	-19	-1	23*	-4
C=CCc1cc(Cl)ccc1OCCNCCN1CCOCC1	39*	-4	-5	-2
CC(=O)c1nc(N2C(=O)CC(Cc3cccc(C)c3)C2=O)sc1C (configuration not stated)	-26	17*	-6	-2
CSc1nc2nccc(-c3ccc4c(c3)OCO4)n2n1	-6	-6	11*	1
CNc1nc(OC)nc(N(C#N)CN2C(=O)c3ccccc3S2(=O)=O)n1	1	9.4*	6	0
CCOC(=O)c1cc(-c2ccncc2)nc2c1c(C)nn2C	-12	0	8.2*	-7
CC(=O)c1nc(N2C(=O)CC(Cc3cc(C)cc(C)c3)C2=O)sc1C (configuration not stated)	-42	1	-1	7
CCCS(=O)(=O)Nc1cccc(-c2ccc3nnc(C)n3n2)c1	1	-3	1	-5
CC(=O)COc1ccc2c3c(c(=O)oc2c1C)CCCCC3	-11	-1	-6	-19
CCNC(=O)COC(=O)c1ccc(-n2nc(C)cc2C)cc1	-4	-2	-2	5
CC(C)(C)NCc1ccc(OCc2cccs2)cc1	12	-4	-3	-2
Cc1cc(C)nc(N(C#N)CN2C(=O)c3ccccc3S2(=O)=O)n1	-5	8.8*	4	-6
COc1cc(/C=N/NC(=O)c2ccncc2)ccc1OC(=O)c1ccc([N+](=O)[O-])cc1	7	0	-1	-6
Cc1cc(C)cc(NC(=O)CN(c2ccc(F)cc2)S(C)(=O)=O)c1	-16	7.4*	-3	-2
Cc1cn2c(nc1=O)OC1CC2OC1CO (configuration not stated)	2	-2	-4	2
C=CCc1cc(Cl)ccc1OCCNCCOC	17	-2	-3	-2
Cc1cc(C)n(-c2ccc(C(=O)OCC(=O)c3ccc(Br)s3)cc2)n1	-41	9.1*	4	27
COc1ccc(NC(=O)N2CCc3ccccc3C2)cc1OC	-19	-1	-2	-5
CC(=O)C(C)Oc1ccc2c3c(c(=O)oc2c1C)CCCC3 (configuration not stated)	-16	-5	10*	5
CCCCCCCC1=CC2=CC(=O)C(C)(OC(C)=O)C(=O)C2=CN1CCc1ccccc1 (configuration not stated)	-33	-3	-1	30
O=[N+]([O-])c1ccc2nc(C3CCCCC3)[nH]c2c1	4	-3	0	6
Cc1c(OC(C)C(=O)N[C@H](C(=O)O)c2ccccc2)ccc2c3c(c(=O)oc12)CCCC3 (some centres not stated)	-15	-4	7.8*	7
CCOC(=O)N1CCc2[nH]c3ccc(C)cc3c2C1	0	-3	8.8*	-4
CC(=O)N1CCC(C(=O)c2ccc(Cl)cc2)CC1	-2	-1	-2	-10
CCCOc1ccc2cc(C(=O)NCc3ccccc3)c(=O)oc2c1	-16	-3	-2	58*
SMILES	DNA FID counter	IMP-1 inhibitor	VIM-2 inhibitor	core dimer inh
COc1ccc(-n2nnnc2SCC(=O)NCc2ccco2)cc1OC	-2	-5	-2	5
COc1ccc2oc(=O)c(C(=O)NCc3ccccc3)cc2c1	-10	-2	-3	-1
Cc1cc(C)n(-c2cccc(Cl)c2C#N)n1	-1	-4	8.7*	-4
FC(F)Oc1cccc2cccnc12	-1	-1	-3	5
CC(C)Cn1c(/C=C/c2ccco2)nc2ccccc21	-31	-4	-3	47*
COC1=C(Nc2ccccc2OC)C(=O)c2ccccc2C1=O	2	1	10.0*	1
CCS(=O)(=O)Nc1cccc(-c2ccc3nnc(-c4cccnc4)n3n2)c1	-11	-2	8.9*	-3
Cc1ccc(Cl)cc1N1CCN(S(=O)(=O)c2c(C)nc3scc(C)n3c2=O)CC1	-9	-2	0	11
CSc1nc2nccc(-c3ccc(-c4ccccc4)cc3)n2n1	-8	-3	-2	10
Cc1nc(N[C@@H](Cc2c[nH]c3ccccc23)C(=O)O)c2oc3ccccc3c2n1	-25	-1	8.8*	-4
O=C(NCc1cccnc1)Nc1cccc(NC(=O)NCc2cccnc2)c1	-9	-4	-4	-3
Cc1ccc(/C=C/C(=O)Nc2cccc3ncccc23)o1	-6	-1	-8	-6
COc1cc2cc(C(=O)N(C)C3CCS(=O)(=O)C3)[nH]c2cc1OC (configuration not stated)	-5	-5	8.1*	-16
Cc1sc2ncnc(-n3cnc4ccccc43)c2c1C	-13	7.3*	0	-3
